In ChEMBL document CHEMBL2434840, “Discovery of 4-amino-2-(thio)phenol derivatives as novel protein kinase and angiogenesis inhibitors for the treatment of cancer: synthesis and biological evaluation. Part II” (Eur J Med Chem, 2013):
pIC50: −log10 of the molar value. Activity calls are given as the source filed them. No cut-off for these calls is given here.

Key:
[1] = target: Vascular endothelial growth factor receptor 2 (Homo sapiens) (UniProt P35968); assay: Inhibition of VEGFR2 (unknown origin) phosphorylation at 1 ug/mL by cell-based Western blotting analysis
[2] = target: Vascular endothelial growth factor receptor 2 (Homo sapiens) (UniProt P35968); assay: Inhibition of VEGFR2 (unknown origin) phosphorylation at 5 ug/mL by cell-based Western blotting analysis
[3] = tested on: HUVEC; assay: Antiangiogenic activity in HUVEC assessed as inhibition of tube formation at 10 uM after 6 hrs by Matrigel assay; assay type: functional, cell-based; settings: Homo sapiens
How it was run: (§1)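 HUVECs seeded at 40,000 cells/well on Matrigel (gelled 30 min, 37 °C, 5% CO2) in M199 with 5% FBS plus compound or 0.5% DMSO vehicle; pazopanib positive control; 6 h at 37 °C, 5% CO2. Tube networks were scored by phase-contrast microscopy and photographed at ×100. Three independent experiments.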

[4] = target: ALK tyrosine kinase receptor (Homo sapiens) (UniProt Q9UM73); assay: Inhibition of ALK (unknown origin) at 10 uM after 30 mins by fluorescence assay relative to control
How it was run: (§2)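 Enzyme plus compound (10 μM screen) or water in Hepes/Tris pH 7.4, EGTA/Tris, MgCl2, DTT and 0.008% Tween 20. Substrate and ATP started the reaction, 30 min at room temperature. EDTA stop, then europium-labelled anti-phospho-PT66 antibody for 60 min and TR-FRET read. Basal wells had no enzyme. Percent inhibition of control activity; staurosporine reference; duplicate.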

[5] = tested on: Thoracic aorta; assay: Antiangiogenic activity in Sprague-Dawley rat thoracic aorta rings assessed as reduction of microvessel outgrowth at 10 uM treated every other day for 6 days by Matrigel assay; assay type: functional, tissue-based
How it was run: (§3)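 Aortas were taken from male Sprague Dawley rats aged 8–10 weeks and cleaned of fibroadipose tissue. 1-mm rings were embedded between two 100 μL Matrigel layers and set 30 min at 37 °C, 5% CO2. Compound, pazopanib or 0.5% DMSO vehicle was added every other day for 6 days. Outgrowth was photographed on day 7 at ×200. Three independent experiments.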

[6] = target: T1, RAC-alpha serine/threonine-protein kinase (Homo sapiens, UniProt P31749); assay: Inhibition of AKT (unknown origin) at 10 uM after 30 mins by fluorescence assay relative to control; how it was run: as §2
[7] = tested on: Thoracic aorta; assay: Antiangiogenic activity in Sprague-Dawley rat thoracic aorta rings assessed as reduction of microvessel outgrowth at 0.1 uM treated every other day for 6 days by Matrigel assay; assay type: functional, tissue-based; how it was run: as §3
[8] = tested on: HUVEC; assay: Antiangiogenic activity in HUVEC assessed as inhibition of tube formation at 0.1 uM after 6 hrs by Matrigel assay; assay type: functional, cell-based; settings: Homo sapiens; how it was run: as §1
[9] = tested on: Thoracic aorta; assay: Antiangiogenic activity in Sprague-Dawley rat thoracic aorta rings assessed as reduction of microvessel outgrowth at 1 uM treated every other day for 6 days by Matrigel assay; assay type: functional, tissue-based; how it was run: as §3
[10] = target: T1, RAC-alpha serine/threonine-protein kinase; assay: Inhibition of AKT (unknown origin) after 30 mins by fluorescence assay
[11] = tested on: HUVEC; assay: Antiangiogenic activity in HUVEC assessed as inhibition of tube formation after 6 hrs by Matrigel assay; assay type: functional, cell-based; settings: Homo sapiens; how it was run: as §1
[12] = tested on: Thoracic aorta; assay: Antiangiogenic activity in Sprague-Dawley rat thoracic aorta rings assessed as reduction of microvessel outgrowth treated every other day for 6 days by Matrigel assay; assay type: functional, tissue-based; how it was run: as §3
[13] = target: Tyrosine-protein kinase ABL1 (Homo sapiens, UniProt P00519); assay: Inhibition of ABL (unknown origin) after 30 mins by fluorescence assay
Tyrosine-protein kinase ABL1, sequence (P00519 whole entry): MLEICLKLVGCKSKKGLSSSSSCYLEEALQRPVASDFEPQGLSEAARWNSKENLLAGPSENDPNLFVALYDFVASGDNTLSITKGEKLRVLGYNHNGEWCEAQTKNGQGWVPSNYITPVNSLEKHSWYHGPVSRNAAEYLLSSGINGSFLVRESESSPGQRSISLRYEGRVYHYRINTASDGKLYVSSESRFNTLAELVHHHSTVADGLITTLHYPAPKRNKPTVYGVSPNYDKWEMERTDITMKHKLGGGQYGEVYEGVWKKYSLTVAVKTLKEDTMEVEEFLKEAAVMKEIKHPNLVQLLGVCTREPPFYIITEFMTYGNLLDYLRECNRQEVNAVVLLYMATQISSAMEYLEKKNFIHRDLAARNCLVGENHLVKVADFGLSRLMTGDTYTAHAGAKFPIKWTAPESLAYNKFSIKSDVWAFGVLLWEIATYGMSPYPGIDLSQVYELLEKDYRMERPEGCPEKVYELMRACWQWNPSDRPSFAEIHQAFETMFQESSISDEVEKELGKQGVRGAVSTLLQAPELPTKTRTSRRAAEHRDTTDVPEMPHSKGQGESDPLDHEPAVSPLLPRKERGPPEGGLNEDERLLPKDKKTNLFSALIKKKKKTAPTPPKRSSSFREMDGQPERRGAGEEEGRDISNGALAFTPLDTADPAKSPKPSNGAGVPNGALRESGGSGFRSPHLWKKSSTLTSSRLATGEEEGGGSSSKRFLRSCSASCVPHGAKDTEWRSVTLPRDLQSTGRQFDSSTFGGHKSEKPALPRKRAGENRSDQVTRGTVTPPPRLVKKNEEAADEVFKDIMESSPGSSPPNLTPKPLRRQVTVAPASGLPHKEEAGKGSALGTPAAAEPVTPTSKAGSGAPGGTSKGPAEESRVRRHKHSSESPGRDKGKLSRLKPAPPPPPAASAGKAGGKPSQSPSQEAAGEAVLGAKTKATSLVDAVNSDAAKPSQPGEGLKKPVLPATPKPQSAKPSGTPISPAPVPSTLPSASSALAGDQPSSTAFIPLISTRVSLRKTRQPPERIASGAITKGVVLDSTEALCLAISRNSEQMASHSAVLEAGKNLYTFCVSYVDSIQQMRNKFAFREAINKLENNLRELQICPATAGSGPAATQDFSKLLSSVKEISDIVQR

T1 sequence (P31749 whole entry): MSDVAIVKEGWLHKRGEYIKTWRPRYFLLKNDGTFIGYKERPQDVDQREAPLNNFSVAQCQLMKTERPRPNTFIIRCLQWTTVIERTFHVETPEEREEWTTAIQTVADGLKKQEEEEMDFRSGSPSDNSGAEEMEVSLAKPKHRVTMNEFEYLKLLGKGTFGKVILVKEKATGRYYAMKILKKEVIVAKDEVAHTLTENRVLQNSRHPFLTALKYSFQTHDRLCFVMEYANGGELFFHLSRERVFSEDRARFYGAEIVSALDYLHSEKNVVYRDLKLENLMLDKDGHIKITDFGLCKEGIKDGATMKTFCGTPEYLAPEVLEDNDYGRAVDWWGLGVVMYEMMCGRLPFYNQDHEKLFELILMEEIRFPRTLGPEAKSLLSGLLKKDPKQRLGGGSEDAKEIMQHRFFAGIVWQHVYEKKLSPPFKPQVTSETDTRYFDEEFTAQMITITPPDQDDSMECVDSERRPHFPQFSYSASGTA
ALK tyrosine kinase receptor (Homo sapiens), sequence (Q9UM73 19-1620 limits assumed): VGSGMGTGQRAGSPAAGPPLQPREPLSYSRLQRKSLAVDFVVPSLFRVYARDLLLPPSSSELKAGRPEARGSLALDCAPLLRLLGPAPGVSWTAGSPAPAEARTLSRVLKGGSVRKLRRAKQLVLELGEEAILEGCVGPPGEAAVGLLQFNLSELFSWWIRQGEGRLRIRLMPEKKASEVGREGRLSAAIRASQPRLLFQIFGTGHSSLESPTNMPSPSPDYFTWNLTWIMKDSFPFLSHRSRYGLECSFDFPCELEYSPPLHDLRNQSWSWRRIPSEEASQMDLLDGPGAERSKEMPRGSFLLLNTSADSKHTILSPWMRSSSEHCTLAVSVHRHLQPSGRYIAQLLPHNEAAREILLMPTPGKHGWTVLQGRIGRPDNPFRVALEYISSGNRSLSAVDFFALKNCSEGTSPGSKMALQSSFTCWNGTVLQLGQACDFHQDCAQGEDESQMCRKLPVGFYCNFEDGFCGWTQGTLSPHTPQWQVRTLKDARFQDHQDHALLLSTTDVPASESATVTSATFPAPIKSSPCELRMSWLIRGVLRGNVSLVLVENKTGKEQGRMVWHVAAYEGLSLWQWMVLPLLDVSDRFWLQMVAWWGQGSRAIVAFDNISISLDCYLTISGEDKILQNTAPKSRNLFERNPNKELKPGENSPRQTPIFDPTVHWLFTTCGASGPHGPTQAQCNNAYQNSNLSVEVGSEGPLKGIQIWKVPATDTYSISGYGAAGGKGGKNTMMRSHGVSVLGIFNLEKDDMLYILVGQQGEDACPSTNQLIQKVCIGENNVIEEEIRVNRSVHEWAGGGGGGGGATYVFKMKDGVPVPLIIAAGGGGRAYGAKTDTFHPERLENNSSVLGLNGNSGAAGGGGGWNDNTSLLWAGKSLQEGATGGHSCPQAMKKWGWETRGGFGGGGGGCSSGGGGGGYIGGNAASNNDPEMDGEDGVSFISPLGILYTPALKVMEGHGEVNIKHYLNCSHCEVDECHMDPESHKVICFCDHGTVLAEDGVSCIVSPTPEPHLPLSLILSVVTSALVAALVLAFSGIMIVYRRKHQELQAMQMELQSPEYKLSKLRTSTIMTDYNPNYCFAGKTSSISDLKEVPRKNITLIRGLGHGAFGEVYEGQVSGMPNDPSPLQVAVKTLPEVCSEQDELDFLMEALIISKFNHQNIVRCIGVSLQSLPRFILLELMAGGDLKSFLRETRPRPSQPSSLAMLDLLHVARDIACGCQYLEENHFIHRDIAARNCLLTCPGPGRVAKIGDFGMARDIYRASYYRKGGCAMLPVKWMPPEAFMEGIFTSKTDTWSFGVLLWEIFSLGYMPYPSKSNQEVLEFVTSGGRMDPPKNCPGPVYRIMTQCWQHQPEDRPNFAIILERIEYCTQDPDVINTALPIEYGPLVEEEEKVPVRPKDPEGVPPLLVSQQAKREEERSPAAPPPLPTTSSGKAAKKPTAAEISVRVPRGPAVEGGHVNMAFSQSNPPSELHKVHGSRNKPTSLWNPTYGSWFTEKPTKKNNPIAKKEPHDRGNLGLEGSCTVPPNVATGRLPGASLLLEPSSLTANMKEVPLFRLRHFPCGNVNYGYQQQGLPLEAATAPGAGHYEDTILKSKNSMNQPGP
Vascular endothelial growth factor receptor 2 (Homo sapiens), sequence (P35968 whole entry): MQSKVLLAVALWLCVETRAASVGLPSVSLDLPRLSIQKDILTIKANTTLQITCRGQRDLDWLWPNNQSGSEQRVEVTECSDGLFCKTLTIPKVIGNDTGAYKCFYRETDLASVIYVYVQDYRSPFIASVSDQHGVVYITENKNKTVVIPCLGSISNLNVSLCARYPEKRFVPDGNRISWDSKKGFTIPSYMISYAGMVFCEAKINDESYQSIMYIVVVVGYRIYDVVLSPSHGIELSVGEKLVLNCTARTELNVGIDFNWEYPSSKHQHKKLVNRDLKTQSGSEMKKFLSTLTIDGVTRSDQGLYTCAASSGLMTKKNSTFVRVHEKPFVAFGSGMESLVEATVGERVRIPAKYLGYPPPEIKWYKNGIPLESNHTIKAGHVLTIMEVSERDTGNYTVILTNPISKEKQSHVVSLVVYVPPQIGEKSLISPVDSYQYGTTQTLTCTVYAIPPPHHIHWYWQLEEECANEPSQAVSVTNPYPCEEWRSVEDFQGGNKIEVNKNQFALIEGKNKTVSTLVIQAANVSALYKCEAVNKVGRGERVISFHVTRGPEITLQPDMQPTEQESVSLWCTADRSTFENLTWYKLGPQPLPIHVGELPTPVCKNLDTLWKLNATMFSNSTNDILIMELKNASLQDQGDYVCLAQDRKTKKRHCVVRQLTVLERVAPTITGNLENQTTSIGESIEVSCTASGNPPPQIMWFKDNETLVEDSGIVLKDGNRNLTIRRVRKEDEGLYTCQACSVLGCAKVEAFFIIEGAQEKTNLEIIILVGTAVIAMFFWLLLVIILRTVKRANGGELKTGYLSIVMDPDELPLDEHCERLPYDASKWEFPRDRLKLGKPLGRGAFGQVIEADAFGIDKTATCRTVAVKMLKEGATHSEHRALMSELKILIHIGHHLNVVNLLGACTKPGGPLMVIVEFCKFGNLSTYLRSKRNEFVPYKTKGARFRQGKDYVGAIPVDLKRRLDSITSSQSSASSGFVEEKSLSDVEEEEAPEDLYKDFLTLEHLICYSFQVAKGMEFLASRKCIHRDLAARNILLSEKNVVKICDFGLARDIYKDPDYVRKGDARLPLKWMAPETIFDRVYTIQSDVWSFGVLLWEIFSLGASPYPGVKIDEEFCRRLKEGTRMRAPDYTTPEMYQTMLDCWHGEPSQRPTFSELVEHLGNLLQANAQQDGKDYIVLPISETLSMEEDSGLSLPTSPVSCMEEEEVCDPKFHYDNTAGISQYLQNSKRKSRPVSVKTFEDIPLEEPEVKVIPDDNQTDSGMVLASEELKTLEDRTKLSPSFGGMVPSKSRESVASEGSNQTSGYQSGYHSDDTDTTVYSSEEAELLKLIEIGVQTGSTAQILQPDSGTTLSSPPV

| Structure (SMILES) | inhibition [4] | inhibition [6] | further results |
| --- | --- | --- | --- |
| Cc1ccc(Nc2nccc(N(C)c3ccc4c(C)n(C)nc4c3)n2)cc1S(N)(=O)=O | – | – | inhibition [1]: Active; inhibition [2]: Active; inhibition [7]: Active; inhibition [8]: Active |
| O=S(=O)(Nc1ccc(O)c(Sc2ncn[nH]2)c1)c1ccc2ccccc2c1 | inactive | inactive | – |
| COc1ccc(S(=O)(=O)Nc2ccc(O)c(Sc3nc[nH]n3)c2)cc1 | 29.5% | 12.1% | – |
| CS(=O)(=O)Nc1ccc(O)c(Sc2ncn[nH]2)c1 | 15.9% | 14.3% | – |
| O=C(Nc1ccc(O)c(Sc2ncn[nH]2)c1)c1ccc([N+](=O)[O-])cc1 | inactive | 50.7% | – |
| CC(C)c1cc(C(C)C)c(S(=O)(=O)Nc2ccc(O)c(Sc3ncn[nH]3)c2)c(C(C)C)c1 | 17.1% | 14.5% | – |
| O=[N+]([O-])c1ccc(S(=O)(=O)Nc2ccc(O)c(Sc3ncn[nH]3)c2)cc1 | 49.4% | 100% | inhibition [1]: Active; inhibition [2]: Active; inhibition [9]: Active; pIC50 [10]: 5.90; inhibition [11]: Dose-dependent effect; Activity [12]: Dose-dependent effect; pIC50 [13]: 5.82 |
| O=C(Nc1ccc(O)c(Sc2ncnc3nc[nH]c23)c1)c1ccc([N+](=O)[O-])cc1 | 21.9% | 64.6% | inhibition [2]: Active; inhibition [3]: inactive; inhibition [5]: inactive |
| O=[N+]([O-])c1ccc(S(=O)(=O)Nc2ccc(O)c(Sc3ncnc4nc[nH]c34)c2)cc1 | inactive | 37.5% | – |
| Cc1nnc(Sc2cc(NC(=O)c3ccc([N+](=O)[O-])cc3)ccc2O)s1 | 14% | 12.3% | – |
| Cn1nnnc1Sc1cc(NS(=O)(=O)c2ccc([N+](=O)[O-])cc2)ccc1O | inactive | 11.5% | – |
| Cc1ccc(S(=O)(=O)Nc2ccc(O)c(Sc3nc[nH]n3)c2)cc1 | 15.3% | 29.8% | – |
| CN[C@@H]1C[C@H]2O[C@@](C)([C@@H]1OC)n1c3ccccc3c3c4c(c5c6ccccc6n2c5c31)C(=O)NC4 | – | 96.5% | – |

The next lines start with results.

| inhibition [4] | inhibition [6] | Structure (SMILES) | further results |
| --- | --- | --- | --- |
| inactive | 56.4% | O=S(=O)(Nc1ccc(O)c(Sc2ncn[nH]2)c1)c1ccc(Cl)cc1 | inhibition [1]: inactive; inhibition [2]: inactive; inhibition [3]: inactive; inhibition [5]: inactive |
| 18% | 19.7% | Cc1cc(C)c(S(=O)(=O)Nc2ccc(O)c(Sc3nc[nH]n3)c2)c(C)c1 | – |
| 10% | 20.4% | O=S(=O)(Nc1ccc(O)c(Sc2ncn[nH]2)c1)c1cccc2ccccc12 | – |
| inactive | 10.1% | Cn1nnnc1Sc1cc(NC(=O)c2ccc([N+](=O)[O-])cc2)ccc1O | – |
| 21.8% | 14.2% | Cc1nnc(Sc2cc(NS(=O)(=O)c3ccc([N+](=O)[O-])cc3)ccc2O)s1 | – |
| 10.3% | 48.4% | O=S(=O)(Nc1ccc(O)c(Sc2ncn[nH]2)c1)c1c(Cl)cccc1Cl | – |
| inactive | inactive | O=C(Nc1ccc(O)c(Sc2nncs2)c1)c1ccc([N+](=O)[O-])cc1 | – |
| 11.4% | 14.9% | O=[N+]([O-])c1ccc(S(=O)(=O)Nc2ccc(O)c(Sc3nncs3)c2)cc1 | – |
